# Sampled rows, rich in hits. Any-hit rate of the full collection: about 2%.
# PvdQ acylase – P. aeruginosa PvdQ acylase inhibition; purified PvdQ acylase, fluorescence plate reader; inhibition, % at 10 µM; hit rate 0.063% among 340,000; in the data active means inhibition above about 30%, passing the limit was not always enough;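 further: 0% = vehicle neutral wells and 100% = reference inhibitor wells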
# MIN6 prolif-1 – MIN6 beta-cell proliferation induction | MIN6 cells proliferation, ATPlite luminescence, 48 h; cells starved in 0.2% serum; 100% = growth in 10% serum | proliferation, % at 10 µM | hit rate 0.29% among 330,000;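 active means compounds whose signal lies at least 3.5 SD above the mean of all wells on their plate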;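 further: 0% = DMSO-treated cells in low-serum medium and 100% = 10% serum control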
# HKDC1 inhibitor – HKDC1 (human) hexokinase inhibition. Q2TB90. AID 493160. hit rate 0.16% among 340,000. recombinant HKDC1, G6PDH/diaphorase resazurin coupled fluorescence. inhibition, % at 20 µM;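 active means inhibition above about 35% when tested at 20 µM, limit read from the data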;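 further: plate controls were DMSO wells with enzyme for no effect and DMSO wells lacking enzyme for full effect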
#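 Test system: recombinant HKDC1 (HK5) hexokinase enzyme, produced in-house; Amount: enzyme 5 µg/mL final; Buffer or medium: Tris pH 8.0 buffer with MgCl2, Tween-20, BSA, BME; Reagent: glucose and ATP substrates; Doses: 20 µM test compound, 1% DMSO; Incubation: 90 min reaction incubation at room temperature, dark; Detection: resorufin fluorescence at 613 nm.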
# IMP-1 inhibitor – inhibitors of Pseudomonas aeruginosa IMP-1 metallo-beta-lactamase; purified IMP-1, nitrocefin hydrolysis, epi-absorbance fluorescence; AID 1556; inhibition, % at 5.6 µM; hit rate 0.45% among 290,000;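 active means inhibition above the mean plus 3 SD of all compounds in the same screening run, cut at about 4.5% in these data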;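 further: 0% = IMP-1 with DMSO and 100% = DMSO wells lacking enzyme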
#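 system = purified recombinant IMP-1 beta-lactamase | amount = 0.2 nM IMP-1, as dispensed | medium = HEPES buffer pH 7.1 with ZnSO4 and Brij 35 | times = 25 °C, 15 min preincubation, 25 min reaction | detection = plate fluorescence quenching by hydrolysis product, ex 480/em 530 nm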
# VIM-2 inh – inhibitors of Pseudomonas aeruginosa VIM-2 metallo-beta-lactamase | purified VIM-2, nitrocefin hydrolysis, epi-absorbance fluorescence | inhibition, % at 5.6 µM | hit rate 0.89% among 290,000 | AID 1527;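 active means inhibition above the mean of all tested compounds plus 3 SD, cutoff set per screening run, cut at about 7.5% in these data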;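 further: red hydrolysis product quenches plate fluorescence so inhibitors raise well fluorescence; 0% = enzyme with DMSO and 100% = DMSO without enzyme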
# ATG4B inh – blocks human ATG4B protease cleavage of LC3 substrate; Q9Y4P1; ATG4B cleavage of LC3-PLA2, NBD-HPC fluorescence, 1 h; inhibition, % at 8.33 µM; hit rate 0.51% among 340,000; in the data active means inhibition above about 40%
# Target sequence (Q9Y4P1 whole entry, looked up): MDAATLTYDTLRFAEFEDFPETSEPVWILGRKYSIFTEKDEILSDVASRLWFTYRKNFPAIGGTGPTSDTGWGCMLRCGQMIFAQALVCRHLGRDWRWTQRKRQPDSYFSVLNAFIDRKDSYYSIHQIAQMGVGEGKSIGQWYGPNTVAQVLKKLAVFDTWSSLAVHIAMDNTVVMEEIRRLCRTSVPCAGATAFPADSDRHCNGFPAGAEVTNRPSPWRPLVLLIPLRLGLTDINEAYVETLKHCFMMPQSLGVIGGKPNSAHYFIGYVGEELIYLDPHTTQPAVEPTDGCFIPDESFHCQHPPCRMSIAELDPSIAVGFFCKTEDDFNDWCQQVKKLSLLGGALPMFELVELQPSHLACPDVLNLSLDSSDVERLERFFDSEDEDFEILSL
# MIN6 prolif-2 – MIN6 beta-cell replication induction, confirmed | shares compounds with MIN6 prolif-1 | MIN6 beta-cell proliferation, ATPlite luminescence, 48 h; cells kept in 0.2% serum; scaled between 0.2% and 10% serum | proliferation increase, % at 50 µM | 920 tested, under 10 active;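 active means proliferation increase above 40% at any of the four tested concentrations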
# * marks the source's active call; other numbers are inactive results; x = not tested or not shown.
SMILES,PvdQ acylase,MIN6 prolif-1,HKDC1 inhibitor,IMP-1 inhibitor,VIM-2 inh,ATG4B inh,MIN6 prolif-2
Cc1ccc(S(=O)(=O)N(C)C)cc1NC(=O)COC(=O)c1n[nH]c(=O)c2ccccc12,0,11*,-5,-2,0,0,1
CCN(CC)S(=O)(=O)c1cccc(C(=O)N/N=C2\CC(=O)CC(C)(C)C2)c1,-3,-1,-3,2,1,-8,x
Cc1c(OCC(=O)NC(Cc2ccc(Cl)cc2)C(=O)O)ccc2c3c(c(=O)oc12)CCC3 (stereo not drawn),10,1,14,-1,6,-14,x
CSc1nc(SCCO)c2sc3nc(-c4ccco4)c4c(c3c2n1)CC(C)(C)OC4,-17,x,21,4,3,6,x
COc1ccc(/C=C/C(=O)C23CC4CC(CC(C4)C2)C3)cc1CN1CCOCC1,-7,-5,-5,1,2,3,x
Cc1cc(-c2n[nH]c(=S)n2/N=C/C(Cl)=C/c2ccccc2)n[nH]1,-2,-3,21,-4,-1,-7,x
O=C(Nc1ccccc1Cl)Oc1ccc(-c2ccccc2)cc1,-5,-2,-7,-3,-3,-4,x
O=C(O)c1cccc(NC(=S)N/N=C/c2ccccn2)c1,-6,0,-33,-4,-1,1,x
CC1CCCCC1NC(=O)CSc1nnc(COc2ccc(Cl)cc2)o1 (stereo not drawn),-11,0,-7,-1,-5,6,x
Cc1nc(N)c(CC(Br)CBr)c(Cl)n1 (stereo not drawn),-13,8.0*,-7,-4,-3,-8,2
CC(=O)c1sc(N/N=C\c2ccc(N(C)C)cc2)nc1C,5,6.6*,-6,-2,-2,-3,2
COc1cccc(-c2nn3c(-c4cc(C)[nH]n4)nnc3s2)c1,-6,-1,4,0,4,-13,x
COc1ccccc1N(CC(O)CN1CCOCC1)S(=O)(=O)c1ccccc1 (stereo not drawn),-6,19*,-8,-2,-3,-4,0
CCOc1ccccc1-n1c(SCC(=O)N2CCCc3ccccc32)nnc1-c1cccnc1,-10,6.6*,-4,-2,0,4,-2
O=C(NCCCN1CCCC1)c1ccc(CSCc2cccc(Cl)c2)o1,7,-2,-8,-3,-3,6,x
CC1=C(C(=O)Nc2ccccc2)C(c2ccncc2)C(C#N)=C(SCC(=O)NC2CC2)N1 (stereo not drawn),-12,8.3*,2,-3,0,-9,2
CC1CCc2nc3sc4c(c3c(N)c2C1)CCCC4 (stereo not drawn),-16,0,-1,-3,6,8,x
CCCOc1ccc(-c2nc(C#N)c(N3CCN(CC)CC3)o2)cc1,-12,3,-2,0,0,-9,x
Cc1cc(NC(=O)c2c(-c3c(Cl)cccc3Cl)noc2C)n(C)n1,-11,6.8*,-5,-2,-2,-10,2
CC(NC(=O)c1cccc(S(=O)(=O)N2CCN(Cc3ccccc3)CC2)c1)c1ccc(Br)cc1 (stereo not drawn),0,-4,-3,-1,0,-3,x
CCOC(=O)c1c(S(=O)(=O)NCC(=O)Nc2ccccc2OC)c(C)n(C)c1C,4,13*,-4,-2,-3,-5,2
O=C(OCC(=O)N(C1CCCCC1)C1CCCCC1)c1ccc(O)cc1,-1,3,2,-1,-2,3,x
COc1cc(CC(=O)NCCCc2ccccc2)cc(OC)c1OC,-6,6.0*,-2,-3,-2,4,-2
CC(C)Nc1nc(Cl)nc(N(C#N)CN2C(=O)c3ccccc3C2=O)n1,9,-4,-2,-3,-4,-1,x
CCC(C)(C(=O)NC1CCCC1)N(Cc1ccco1)C(=O)c1ccc2c(c1)OCO2 (stereo not drawn),13,8.7*,-4,-3,-3,1,-4
COc1ccc(S(=O)(=O)NCC2CCCO2)cc1NC(=O)c1ccccc1F (stereo not drawn),-14,-2,-2,-1,-1,2,x
Cc1cc(C)n(-c2nc3ccccc3c(=O)n2OCC#N)n1,-12,-7,-3,-6,-5,0,x
